Source: PMC6774857 (Cell calcium, 2019)
Where two headings read alike, the source gives them in different places.

Assays:
[1] = tested on: SKBR3 cells; assay: Microinjection of SKBR3 cells with GCaMP6M confocal Ca2+ imaging; assay type: cell-based, human; settings: for EC50 of fold-change in the intensity of the Ca2+ signal: SKBR3 cells transfected with TPC2 and GCaMP6M, concentration in the micropipette
[2] = tested on: sea urchin NAADP receptor; assay: Ca2+ release from sea urchin egg homogenates; assay type: biochemical, Strongylocentrotus purpuratus
In short: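 Ca2+ release measured in Strongylocentrotus purpuratus egg homogenate after adding test compound.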

[3] = target: sea urchin NAADP receptor; assay: Competition-binding assay with [32P]-NAADP in sea urchin egg extracts; set-up: species or system Strongylocentrotus purpuratus; settings: read-out: IC50 competition with [32P]-NAADP
[4] = Solubility in buffered water; assay type: physicochemical
[5] = target: sea urchin NAADP receptor; settings: sea urchin egg homogenates, cited from earlier work
[6] = target: T1, 23 kDa NAADP binding protein(s) (Homo sapiens, UniProt Q9H910); settings: Jurkat cell extracts, 23 kDa band
T1 sequence (Q9H910 1-190): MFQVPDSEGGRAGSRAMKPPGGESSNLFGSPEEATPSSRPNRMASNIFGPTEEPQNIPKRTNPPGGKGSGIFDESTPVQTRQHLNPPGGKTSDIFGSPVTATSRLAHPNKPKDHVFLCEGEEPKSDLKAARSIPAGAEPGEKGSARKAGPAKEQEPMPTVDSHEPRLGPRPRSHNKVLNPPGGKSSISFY

[7] = tested on: U2OS cells; settings: cited from earlier work
[8] = tested on: ascidian oocytes; settings: read-out: EC50 of Ca2+ mobilization; cited from earlier work
[9] = target: sea urchin NAADP receptor; assay type: biochemical, Strongylocentrotus purpuratus; settings: read-out: IC50 for desensitization; data not shown

## 5-[3-(3-Azido-5-(azidomethyl)benzamido)propyl]-NAADP [AIOC-NAADP]
[1]
  EC50 of fold-change in the intensity of the Ca2+ signal: 173 nM
[1]; microinjection into cultured human cells, 9 data ref 56
  Potency relative to 9: approximately 10 fold
[2]; at 1 mM
  Calcium released, % of the amount of calcium released by 10 μM NAADP: 18%
[2]; concentrations less than 100 μM
  Release of Ca2+ from sea urchin egg homogenates: did not elicit release
[3]
  IC50: 6000 nM

## [N-]=[N+]=NCc1cc(N=[N+]=[N-])cc(C(=O)NCCCc2cncc(C(=O)O)c2)c1 [compound 4, 5-(3-(3-Azido-5-(azidomethyl)benzamido)propyl) nicotinic acid]
[4]; buffered water at pH 4.5
  Solubility: low solubility
[4]; higher pH (pH ≥ 5)
  Solubility: completely soluble

## 5-(3-(t-Boc-amino)-propyl)-NAADP [compound 3]
[5]; previously synthesized and tested
  EC50 (agonist): micromolar range

## NC(=O)c1ccc[n+]([C@H]2O[C@@H](COP(=O)([O-])OP(=O)(O)OC[C@H]3O[C@@H](n4cnc5c(N)ncnc54)[C@H](OP(=O)(O)O)[C@@H]3O)[C@H](O)[C@@H]2O)c1 [NADP]
[6]
  Fold higher concentrations required for similar protection compared with NAADP: 40 fold

## C#Cc1nc2c(N)ncnc2n1C1OC(COP(=O)(O)OP(=O)(O)OC[C@H]2O[C@@H]([n+]3cc(N=[N+]=[N-])cc(C(=O)[O-])c3)[C@H](O)[C@@H]2O)C(O)C1OP(=O)(O)O (some centres unmarked) [compound 9, 5-azido-8-ethynyl-NAADP]
[7]
  Activity when microinjected into cultured human U2OS cells: active at low concentration

## nicotinic acid adenine dinucleotide phosphate [NAADP]
[1]
  EC50 of fold-change in the intensity of the Ca2+ signal: 22 nM
[8]
  EC50: 10 to 50 nM
[5]; read-out: EC50 of Ca2+ mobilization
  EC50: 10 to 50 nM
[9]
  IC50: 0.3 nM
